ChEMBL document CHEMBL4118248, “Small Molecule Proprotein Convertase Subtilisin/Kexin Type 9 (PCSK9) Inhibitors: Hit to Lead Optimization of Systemic Agents” (J Med Chem, 2018)

Legend:
[1] = Lipophilicity, log D of the compound by shake flask method; format: physicochemical; conditions: octanol/water
Outline: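 LogD measured by the shake-flask method.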

[2] = Intrinsic clearance in rat liver microsomes; format: ADME, microsome; conditions: read-out: CLH
[3] = Intrinsic clearance in human liver microsomes; format: ADME, microsome; conditions: read-out: CLH
[4] = biological target: 80S Ribosome; test: Binding affinity to 80S ribosome in human HuH7 cells harboring pCMV-truncated human PCSK9 (1 to 152 residues)-proLuc assessed as inhibition of PCSK9 mRNA translation after overnight incubation by luciferase reporter gene assay; format: cell-based; conditions: huh-7
Outline: (§1)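 Huh7 cells stably carry human PCSK9 prodomain (aa 1-152) fused to firefly luciferase (aa 2-550) in pcDNA3.1, kept under 900 µg/mL Geneticin. Plated 10,000/well in phenol red-free DMEM/10% FBS and left 4 h, then compound added (top final 20 µM, 0.5% DMSO). Incubated overnight at 37 °C, luminescence read with SteadyGlo.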

[5] = biological target: T1, Voltage-gated inwardly rectifying potassium channel KCNH2 (Homo sapiens, UniProt Q12809); test: Inhibition of dofetilide binding to human ERG by fluorescence polarization assay
T1 sequence (Q12809 whole entry): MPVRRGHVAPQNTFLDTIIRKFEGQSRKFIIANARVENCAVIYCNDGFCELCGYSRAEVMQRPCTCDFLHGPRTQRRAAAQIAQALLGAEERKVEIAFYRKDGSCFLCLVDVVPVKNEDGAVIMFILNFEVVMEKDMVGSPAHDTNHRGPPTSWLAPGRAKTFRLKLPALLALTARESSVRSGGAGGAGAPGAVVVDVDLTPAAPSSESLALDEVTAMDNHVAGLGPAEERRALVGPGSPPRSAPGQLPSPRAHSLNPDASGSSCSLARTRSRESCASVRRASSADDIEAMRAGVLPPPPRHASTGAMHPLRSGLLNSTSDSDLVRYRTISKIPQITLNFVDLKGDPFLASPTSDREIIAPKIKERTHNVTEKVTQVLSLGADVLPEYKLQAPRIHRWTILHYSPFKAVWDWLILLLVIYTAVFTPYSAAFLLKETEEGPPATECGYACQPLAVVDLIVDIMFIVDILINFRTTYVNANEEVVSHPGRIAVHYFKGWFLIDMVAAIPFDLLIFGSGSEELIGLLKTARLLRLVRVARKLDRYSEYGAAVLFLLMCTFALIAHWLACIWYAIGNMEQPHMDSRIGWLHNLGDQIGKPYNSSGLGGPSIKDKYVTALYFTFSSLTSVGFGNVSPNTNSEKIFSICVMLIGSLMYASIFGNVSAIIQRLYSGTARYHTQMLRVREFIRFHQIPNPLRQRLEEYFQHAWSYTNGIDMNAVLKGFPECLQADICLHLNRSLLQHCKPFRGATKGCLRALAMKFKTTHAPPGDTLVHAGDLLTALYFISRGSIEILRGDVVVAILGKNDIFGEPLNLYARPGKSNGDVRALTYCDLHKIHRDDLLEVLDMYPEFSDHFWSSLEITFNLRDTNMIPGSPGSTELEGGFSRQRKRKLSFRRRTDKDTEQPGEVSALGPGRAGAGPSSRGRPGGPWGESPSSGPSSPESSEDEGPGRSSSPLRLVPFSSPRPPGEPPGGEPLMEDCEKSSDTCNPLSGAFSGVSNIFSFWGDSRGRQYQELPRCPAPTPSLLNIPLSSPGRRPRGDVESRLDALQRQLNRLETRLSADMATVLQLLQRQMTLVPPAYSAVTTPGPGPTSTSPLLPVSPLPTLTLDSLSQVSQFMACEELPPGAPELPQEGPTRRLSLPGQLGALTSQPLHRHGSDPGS

[6] = biological target: 80S Ribosome; test: Binding affinity to 80S ribosome in human HuH7 cells assessed as inhibition of PCSK9 mRNA translation after overnight incubation by ELISA; format: cell-based; conditions: huh-7
Outline: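 Huh7 cells kept in high-glucose DMEM, 10% BSA-free FBS, 2 mM L-glutamine, pen/strep at 37 °C, 5% CO2. Plated 7,500/well with compound or vehicle and incubated overnight (16-20 h). Secreted PCSK9 in the medium read by AlphaLISA: two antibodies to different mature-PCSK9 epitopes, biotinylated antibody 3 nM final, acceptor beads 10 µg/mL, 0.5 h rt; streptavidin donor beads 40 µg/mL, 1 h rt.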

[7] = test system: Bone marrow cell; test: Cytotoxicity against rat bone marrow cells assessed as reduction in cell viability after 72 hrs by CellTiter-Glo assay; format: cell-based
[8] = Apparent permeability in RRCK cells; format: ADME, cell-based, Canis lupus familiaris, MDCKII-LE; conditions: dog, MDCK
Outline: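 Passive permeability measured in RRCK cells, a modified Madin-Darby canine kidney line; Papp reported in 10^-6 cm/s.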

[9] = biological target: CYP2C9 (Homo sapiens, UniProt P11712); test: Inhibition of CYP2C9 (unknown origin) at 3 uM relative to control; format: ADME
Chain of CYP2C9 (P11712 whole entry): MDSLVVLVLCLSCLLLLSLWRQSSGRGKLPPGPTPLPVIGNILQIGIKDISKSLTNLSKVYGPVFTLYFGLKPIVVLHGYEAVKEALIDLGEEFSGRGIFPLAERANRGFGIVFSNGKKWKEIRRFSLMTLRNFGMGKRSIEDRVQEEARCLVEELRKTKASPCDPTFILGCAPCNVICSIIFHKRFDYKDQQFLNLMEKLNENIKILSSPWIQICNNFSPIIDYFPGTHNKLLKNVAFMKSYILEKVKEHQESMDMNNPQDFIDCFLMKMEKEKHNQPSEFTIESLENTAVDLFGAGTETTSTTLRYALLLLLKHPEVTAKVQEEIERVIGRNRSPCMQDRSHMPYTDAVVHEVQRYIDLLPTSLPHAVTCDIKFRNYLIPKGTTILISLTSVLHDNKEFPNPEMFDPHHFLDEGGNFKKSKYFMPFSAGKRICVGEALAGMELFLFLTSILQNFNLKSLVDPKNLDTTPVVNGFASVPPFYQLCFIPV
Outline: (§2)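 Inhibition of CYP1A2, 2D6, 2C9 and 3A4 reported as IC50, or as percent inhibition at 3 µM.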

[10] = biological target: CYP3A4 (Homo sapiens, UniProt P08684); test: Inhibition of CYP3A4 (unknown origin) at 3 uM relative to control; format: ADME; outline: as §2
Chain of CYP3A4 (P08684 whole entry): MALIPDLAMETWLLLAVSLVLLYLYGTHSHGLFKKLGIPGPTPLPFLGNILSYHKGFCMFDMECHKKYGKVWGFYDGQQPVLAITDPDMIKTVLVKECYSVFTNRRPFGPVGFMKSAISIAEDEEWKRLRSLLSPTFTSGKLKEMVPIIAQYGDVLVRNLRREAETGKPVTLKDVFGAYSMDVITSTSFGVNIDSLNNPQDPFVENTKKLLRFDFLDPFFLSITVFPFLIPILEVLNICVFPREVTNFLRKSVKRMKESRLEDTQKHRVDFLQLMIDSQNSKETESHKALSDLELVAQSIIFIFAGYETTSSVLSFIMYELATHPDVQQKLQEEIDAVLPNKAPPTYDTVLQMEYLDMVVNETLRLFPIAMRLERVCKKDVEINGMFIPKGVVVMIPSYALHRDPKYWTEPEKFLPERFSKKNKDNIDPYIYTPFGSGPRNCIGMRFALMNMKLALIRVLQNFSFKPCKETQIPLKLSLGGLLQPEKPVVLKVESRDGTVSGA

[11] = biological target: T2, CYP1A2 (Homo sapiens, UniProt P05177); test: Inhibition of CYP1A2 (unknown origin) at 3 uM relative to control; format: ADME; outline: as §2
T2 sequence (P05177 whole entry): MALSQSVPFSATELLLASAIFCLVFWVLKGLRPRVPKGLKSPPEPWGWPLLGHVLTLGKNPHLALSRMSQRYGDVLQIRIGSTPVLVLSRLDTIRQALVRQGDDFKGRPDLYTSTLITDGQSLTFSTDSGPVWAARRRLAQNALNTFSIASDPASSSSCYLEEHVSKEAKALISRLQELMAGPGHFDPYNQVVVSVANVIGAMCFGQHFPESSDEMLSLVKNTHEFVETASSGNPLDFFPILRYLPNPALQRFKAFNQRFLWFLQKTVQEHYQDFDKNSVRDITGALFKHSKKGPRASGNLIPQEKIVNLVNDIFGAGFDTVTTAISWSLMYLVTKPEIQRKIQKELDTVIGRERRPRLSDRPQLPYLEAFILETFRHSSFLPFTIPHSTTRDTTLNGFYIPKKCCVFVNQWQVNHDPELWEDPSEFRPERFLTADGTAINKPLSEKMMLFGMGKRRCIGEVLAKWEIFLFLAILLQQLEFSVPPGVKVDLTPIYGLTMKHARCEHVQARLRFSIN

[12] = biological target: CYP2D6 (Homo sapiens, UniProt P10635); test: Inhibition of CYP2D6 (unknown origin) at 3 uM relative to control; format: ADME; outline: as §2
Chain of CYP2D6 (P10635 whole entry, the tested form may be a part): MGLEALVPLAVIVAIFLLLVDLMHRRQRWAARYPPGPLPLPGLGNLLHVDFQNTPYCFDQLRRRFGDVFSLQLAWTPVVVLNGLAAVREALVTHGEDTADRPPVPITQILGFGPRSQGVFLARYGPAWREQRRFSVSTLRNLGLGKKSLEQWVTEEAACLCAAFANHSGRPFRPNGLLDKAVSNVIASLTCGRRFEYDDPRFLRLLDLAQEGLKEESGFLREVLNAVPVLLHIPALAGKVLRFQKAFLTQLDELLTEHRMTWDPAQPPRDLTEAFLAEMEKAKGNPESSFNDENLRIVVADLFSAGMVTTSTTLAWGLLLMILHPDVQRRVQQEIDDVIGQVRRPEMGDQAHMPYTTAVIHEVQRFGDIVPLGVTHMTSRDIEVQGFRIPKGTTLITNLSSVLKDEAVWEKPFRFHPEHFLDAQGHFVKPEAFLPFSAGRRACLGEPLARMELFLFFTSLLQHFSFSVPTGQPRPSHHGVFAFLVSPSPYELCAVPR

[13] = biological target: T3, 80S Ribosome (Homo sapiens) (UniProt P08865+P42677+P62753+P15880+P23396+P61247+P62701+P22090+P46782+P62081+P62241+P46781+P46783+P62280+P25398+P62277+P62263+P62841+P62244+P62249+P08708+P62269+P39019+P60866+P63220+P62266+P62847+P62851+P62854+P62979+P62857+P62273+P62861+P39023+P36578+P46777+Q02878+P18124+P62424+P62917+P32969+P27635+P62906+P62913+P30050+P26373+P40429+P50914+P61313+P18621+Q07020+Q02543+P84098+P46778+P35268+P62829+P62750+P83731+P61254+P61353+P46776+P46779+P47914+P62888+P62899+P62910+P49207+P42766+P18077+Q9Y3U8+P83881+P61927+P61513+P63173+P62891+P62945+P05388+P05386); test: Binding affinity to 80S ribosome in human HuH7 cells harboring pCMV-truncated human PCSK9 (1 to 152 residues)-proLuc assessed as inhibition of PCSK9 mRNA translation at 20 uM after overnight incubation by luciferase reporter gene assay relative to control; format: cell-based; conditions: Huh-7; outline: as §1
[14] = biological target: T3, 80S Ribosome (Homo sapiens); test: Binding affinity to 80S ribosome in human HuH7 cells assessed as inhibition of PCSK9 mRNA translation at 20 uM after overnight incubation by ELISA relative to control; format: cell-based; conditions: Huh-7
[15] = test system: Rattus norvegicus; test: Toxicity in Crl:CD(SD) rat assessed as single cell necrosis in crypt cells in ileum at 50 mg/kg/day, po daily via gavage for 14 days measured on day 15 post last dose; format: organism-based; conditions: in vivo, 336 h
[16] = test system: Rattus norvegicus; test: Toxicity in Crl:CD(SD) rat assessed as discolored/mottled liver at 50 mg/kg/day, po daily via gavage for 14 days measured on day 15 post last dose; format: organism-based; conditions: in vivo, 336 h
Outline: (§3)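 Male rats, 5 per group, given vehicle or compound at 50 mg/kg/day by oral gavage for 14 days. Mortality, clinical signs and hematology monitored throughout. Necropsy on day 15 with microscopy of bone marrow, ileum, duodenum, jejunum and liver. Toxicokinetics at 1, 3, 6 and 24 h post-dose on day 14.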

[17] = Selectivity index, ratio of IC50 for cytotoxicity against rat bone marrow cells to IC50 for 80S ribosome in human HuH7 cells harboring pCMV-truncated human PCSK9 (1 to 152 residues)-proLuc; format: toxicity, cell-based; conditions: read-out: Ratio IC50
[18] = test system: Rattus norvegicus; test: Toxicity in Crl:CD(SD) rat assessed as hepatocyte vacuolation at 50 mg/kg/day, po daily via gavage for 14 days measured on day 15 post last dose; format: organism-based; conditions: in vivo, 336 h; outline: as §3
[19] = biological target: T1, Voltage-gated inwardly rectifying potassium channel KCNH2; test: Inhibition of human ERG by patch clamp method
[20] = test system: Rattus norvegicus; test: In vivo drugmetabolism in rat assessed as (R)-N-(3-Chloropyridin-2-yl)-4-(6-(methylamino)pyrazin-2-yl)-N-(piperidin-3-yl)benzamide formation; format: ADME, organism-based
[21] = test system: Rhesus monkey; test: In vivo drugmetabolism in non-human primate assessed as (R)-N-(3-Chloropyridin-2-yl)-4-(6-(methylamino)pyrazin-2-yl)-N-(piperidin-3-yl)benzamide formation; format: ADME, organism-based, Macaca mulatta
[22] = Permeability from apical to basolateral side in MDCK cells harboring MDR1; format: ADME, cell-based, Canis lupus familiaris; conditions: dog, read-out: permeability
Outline: (§4)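 Bidirectional permeability across MDR1-transfected MDCK monolayers, apical-to-basolateral and basolateral-to-apical; Papp reported in 10^-6 cm/s.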

[23] = Permeability from basolateral to apical side in MDCK cells harboring MDR1; format: ADME, cell-based, Canis lupus familiaris; conditions: dog, read-out: permeability; outline: as §4
[24] = biological target: T4, Cytochrome P450 1A2 (Homo sapiens, UniProt P05177); test: Inhibition of CYP1A2 (unknown origin); format: ADME; outline: as §2
T4 sequence (P05177 whole entry): T2 sequence (P05177 whole entry)

[25] = biological target: Cytochrome P450 2D6 (Homo sapiens, UniProt P10635); test: Inhibition of CYP2D6 (unknown origin); format: ADME; outline: as §2
Chain of Cytochrome P450 2D6 (P10635 whole entry): as the sequence (P10635 whole entry, the tested form may be a part) above

[26] = biological target: Cytochrome P450 2C9 (Homo sapiens, UniProt P11712); test: Inhibition of CYP2C9 (unknown origin); format: ADME; outline: as §2
Chain of Cytochrome P450 2C9 (P11712 whole entry): as the sequence (P11712 whole entry) above

[27] = biological target: Cytochrome P450 3A4 (Homo sapiens, UniProt P08684); test: Inhibition of CYP3A4 (unknown origin); format: ADME; outline: as §2
Chain of Cytochrome P450 3A4 (P08684 whole entry): as the sequence (P08684 whole entry) above

[28] = Fraction unbound in rat plasma; format: ADME, cell-free
Outline: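 Unbound fraction measured in rat plasma.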

Structure (SMILES)	logD [1]	microsomal CLint [2] [µL/min/mg]	microsomal CLint [3] [µL/min/mg]	IC50 [4] [µM]	Ki [5] [µM]	IC50 [6] [µM]	IC50 [7] [µM]	other results
O=C(c1ccc(-c2cnccn2)cc1)N(c1nccc2ccccc12)[C@@H]1CCCNC1	0.7	123	11	4.3	> 40	9.32	> 20	
COc1ccc(CCC(=O)N(c2nccc3ccccc23)[C@@H]2CCCNC2)cc1	1.1	> 510	20.6	2.63	13	8.37	> 20	Papp [8]: 5.4 ×10⁻⁶ cm/s; inhibition at 3 µM [9]: < 20%; inhibition at 3 µM [10]: < 20%; inhibition at 3 µM [11]: < 20%; inhibition at 3 µM [12]: < 20%
O=C(c1ccc(-n2nnc3cccnc32)nc1)N(c1ncccc1Cl)[C@@H]1CCCNC1	0.1	14.7	< 8	4.1	12.7	9.24		
O=C(c1ccc(-n2nnc3cccnc32)cc1)N(c1ncccc1Cl)[C@H]1CCCNC1							> 20	inhibition [13]: 61%; inhibition [14]: 24%; Activity [15]: Non-Toxic; Activity [16]: Toxic
O=C(c1ccc(-n2nnc3cccnc32)cc1)N(c1nccc2ccccc12)[C@@H]1CCCNC1	1.4		21.8	0.39	15.8	0.9		
CNc1cncc(-c2ccc(C(=O)N(c3ncccc3Cl)[C@@H]3CCCNC3)cc2)n1	1.07		8.7		38.4	3.08	19.6	
O=C(c1ccc(-c2ccccc2)cc1)N(c1nccc2ccccc12)[C@@H]1CCCNC1	2.5	57.7	10.7		2.2			inhibition [13]: 54%; inhibition [14]: 39%
Cc1ccc2nnn(-c3ccc(C(=O)N(c4ncccc4Cl)[C@@H]4CCCNC4)cc3)c2n1	1.2	38.5	9	0.45	34	0.9	1	selectivity ratio [17]: 2
Cc1cnc2c(c1)nnn2-c1ccc(C(=O)N(c2ncccc2Cl)[C@@H]2CCCNC2)cc1	1.2	16.5	8.8	0.41	3.3	0.78	> 19.7	Activity [15]: Non-Toxic; Activity [16]: Toxic; Activity [18]: Toxic
CN(C)c1cncc(-c2ccc(C(=O)N(c3ncccc3Cl)[C@@H]3CCCNC3)cc2)n1	1.37		18.2		14.1	2.97	30.1	IC50 [19]: 43.2 µM; Drug metabolism [20]: Metabolite_Detected; Drug metabolism [21]: Metabolite_Notdetected
O=C(c1ccc(-n2nnc3cccnc32)cn1)N(c1ncccc1Cl)[C@@H]1CCCNC1	0.3	15.3	< 8	0.71	28.8	1.44	> 12.7	Activity [15]: Non-Toxic; Activity [16]: Toxic
O=C(c1ccc(-c2cnn3cccnc23)cc1)N(c1nccc2ccccc12)[C@@H]1CCCNC1	1.1	31.2	14.5	0.69	5.4	1.29	1.4	
Cc1cncc(-c2ccc(C(=O)N(c3ncccc3Cl)[C@@H]3CCCNC3)cc2)n1	0.8 to 1.37		< 8		38.2	2.82	43.7	Papp [8]: 10.5 ×10⁻⁶ cm/s; Papp A→B [22]: 0.7 ×10⁻⁶ cm/s; Papp B→A [23]: 20 ×10⁻⁶ cm/s; IC50 [24]: > 30 µM; IC50 [25]: > 30 µM; IC50 [26]: > 30 µM; IC50 [27]: > 30 µM; fraction unbound [28]: 0.41; IC50 [19]: 59.8 µM
Cn1cc(-c2ccc(C(=O)N(c3nccc4ccccc34)[C@@H]3CCCNC3)cc2)cn1	0.9		13.3	1.06	16	2.38	2.9	
